Screening results as filed in PubChem.
KCNK9 inh: KCNK9 potassium channel inhibitors, primary screen, HEK293 cells, thallium flux | FluxOR thallium flux fluorescence; hits give low values | AID 488922, 2010 | 1.2% of 310,000 active | B-score at 10 µM;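 active = ratio B-score over 3 SD below the library mean, with starting fluorescence within 5 SD of its mean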;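 note: negative B-score means less thallium flux so channel inhibition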
KCNQ1 inh: inhibitors of human KCNQ1 channel, primary screen, cell-based, thallium flux, high-throughput; CHO-K1 KCNQ1, FluxOR thallium flux fluorescence; hits give high values; Potassium voltage-gated channel subfamily KQT member 1 (Homo sapiens), P51787; B-score at 10 µM; AID 2642, 2010; 1.3% of 310,000 active;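 active = compounds whose thallium flux B-score, printed positive for inhibition, exceeds three library SD while starting fluorescence stays within three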;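 note: channel opened by potassium depolarization with thallium stimulus after 20 min compound exposure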
KCNQ1 act: potentiators or activators of KCNQ1 channel, primary screen, cell-based, thallium flux, high-throughput. B-score at 10 µM. Potassium voltage-gated channel subfamily KQT member 1 (Homo sapiens), P51787. 0.35% of 310,000 active. CHO-K1 KCNQ1, thallium flux FluxOR fluorescence; hits give high values;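 active = fluorescence ratio B-score, a plate-corrected score, at least three library SD, with initial intensity B-score within 5 SD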
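Material: CHO-K1 cells stably expressing KCNQ1. Medium: assay buffer for compound exposure, DMSO matched across wells. Reagent: K+/Tl+ depolarizing stimulus. Compound dosing: single-concentration screen. Times: 37 °C overnight plating, 90-min dark dye load, 20-min compound pretreatment. Technique: FluxOR Tl+ flux fluorescence.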
Kir21 block: inhibitors of mouse Kir2.1 inward-rectifier potassium channel | 0.85% of 310,000 active | Inward rectifier potassium channel 2 (Mus musculus), P35561 | B-score at 10 µM | AID 1672, 2009 | HEK293-Kir2.1, FluxOR thallium flux fluorescence; hits give low values;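 active = fluorescence ratio B-score at or below minus 3 SD of library scores, with starting-brightness B-score within 2 SD, cut at about -4.2 in these data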;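 note: channel flux triggered by added potassium and thallium sulfate stimulus; B-score of peak minus minimum fluorescence over baseline after thallium stimulus; more negative B-score means stronger Kir2.1 block with less thallium influx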
Target sequence (P35561 whole entry, looked up): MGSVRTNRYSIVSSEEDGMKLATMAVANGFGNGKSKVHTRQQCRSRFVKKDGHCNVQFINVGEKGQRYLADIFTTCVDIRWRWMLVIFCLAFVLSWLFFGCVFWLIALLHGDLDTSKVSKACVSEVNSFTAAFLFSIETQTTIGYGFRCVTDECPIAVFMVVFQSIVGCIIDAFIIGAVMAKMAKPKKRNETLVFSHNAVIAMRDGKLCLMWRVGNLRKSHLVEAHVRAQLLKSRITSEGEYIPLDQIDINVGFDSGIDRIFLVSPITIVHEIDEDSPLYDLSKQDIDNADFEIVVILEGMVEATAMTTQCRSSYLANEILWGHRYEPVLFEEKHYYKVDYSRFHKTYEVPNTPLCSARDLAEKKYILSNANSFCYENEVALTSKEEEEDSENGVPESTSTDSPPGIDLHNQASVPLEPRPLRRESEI
KCNK3 block: human KCNK3 channel inhibitors, primary screen, CHO cells, FluxOR thallium flux, B-score. Potassium channel subfamily K member 3 (Homo sapiens), O14649. FluxOR fluorescence; hits give low values. B-score at 10 µM. 0.84% of 340,000 active;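 active = B-score under library mean minus 4 SD, starting fluorescence ratio at most library mean plus 5 SD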;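 note: more negative B-score means stronger inhibition of thallium flux through KCNK3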
hERG protect: hERG rescue from dofetilide block, primary screen, cell-based, CHO-hERG, FluxOR thallium flux, dofetilide IC70; Voltage-gated inwardly rectifying potassium channel KCNH2 (Homo sapiens), Q12809; 0.51% of 310,000 active; activation (rescue from dofetilide block), less the hit threshold, % at 10 µM; dofetilide IC70 present;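 active = activation above the mean of controls blocked by dofetilide plus 5 SD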;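 note: thallium influx through hERG after potassium depolarization seen as dye fluorescence rise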
KCNK3 confirm: retest of human KCNK3 channel inhibitors, confirmation, CHO cells, FluxOR thallium flux, triplicate; shares compounds with KCNK3 block; FluxOR fluorescence; 0% buffer, 100% carvedilol maximal block; ratio percent of control, % at 10 µM; 99% of 2,400 active; AID 651638, 2012;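 active = ratio percent of control, averaged over triplicates, above buffer control mean plus 5 SD, cut at about 64% in these data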;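 note: ratio is the fluorescence rise from min to max over baseline after thallium stimulus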
KCNK3 uninduced: thallium flux inhibition in non-induced cells, primary screen, counter-screen for KCNK3 inhibitor project, cell-based, non-induced KCNK3 line, FluxOR thallium, triplicate | shares compounds with KCNK3 block | non-induced KCNK3 parental cells; hits give low values | thallium flux ratio (lower = more inhibition) at 10 µM | 40% of 2,400 active | AID 651747, 2012;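 active = thallium flux ratio, averaged over three wells, more than 5 SD below the buffer control mean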;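 note: host cells are CHO cells without KCNK3 induction; ratio is peak minus trough fluorescence over baseline then normalized to buffer controls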
Active calls of the source: *; i = inactive; x = no result given. An excerpt weighted towards active compounds, which were near 3.7% of everything screened.

SMILES	KCNK9 inh	KCNQ1 inh	KCNQ1 act	Kir21 block	KCNK3 block	hERG protect	KCNK3 confirm	KCNK3 uninduced
C(=C\CSc1nnnn1-c1ccccc1)/CSc1nnnn1-c1ccccc1	i	i	i	-1.9	-9.7*	-15	106*	i
Cc1ccc(C(=O)OCCOc2cccc(Cl)c2)cc1S(=O)(=O)N1CCOCC1	i	i	i	-0.07	-12*	-8	94*	0.15*
Cc1ccc(C)c(N2CCN(S(=O)(=O)c3ccc4c(c3)NC(=O)CS4)CC2)c1	i	i	i	-0.87	-9.4*	-1	85*	i
Cc1ccc(C(=O)NCC(=O)N2CCC(Cc3ccccc3)CC2)cc1	i	i	i	-0.06	i	-13	x	x
O=C(O)/C(=C\c1ccc(-c2ccccc2[N+](=O)[O-])o1)c1ccccc1	i	i	i	0.01	i	0	x	x
CCc1ccc(OCC(=O)NC(=S)Nc2cccc(CO)c2)c(Br)c1	i	i	i	0.17	i	-8	x	x
O=C/C(=C\Nc1ccccn1)c1nc2ccccc2o1	i	i	i	-1.2	i	-12	x	x
COc1cc(CN(C)CC2CCCN(CCc3ccc(F)cc3)C2)c(Cl)cc1O (stereo not given)	i	i	i	0.83	-9.6*	-9	80*	i
c1ccc(CCNCc2ccco2)nc1	x	x	x	x	i	x	x	x
O=C(NCC(c1cccs1)N1CCOCC1)c1ccccc1NS(=O)(=O)c1cccc([N+](=O)[O-])c1 (stereo not given)	i	i	i	0.85	i	-9	x	x
CCCCNC(=O)O[C@H]1C[C@@H]2CCN3C(=O)CCC(C)(C)[C@H](C1)[C@H]23	i	i	i	-0.81	i	-4	x	x
O=S(=O)(c1cccc(COc2ccc(Cl)cc2Cl)c1)N1CCOCC1	i	i	i	-1.1	-9.9*	-14	122*	0.16*
CN(CC(=O)Nc1ccc(F)cc1Cl)Cc1cccs1	i	i	i	0.3	-9.5*	-5	85*	i
O=C(O)CN1C(=O)/C(=C\c2ccccc2OCc2ccc(Cl)cc2Cl)SC1=S	i	i	i	-0.14	i	-6	x	x
CCCc1cc(=O)[nH]c(SCC(=O)Nc2cc(S(=O)(=O)N3CCOCC3)ccc2Cl)n1	x	x	x	x	i	x	x	x
O=[N+]([O-])c1c(Nc2ccc(O)cc2)cc(Cl)c2nonc12	i	9*	i	-6.5*	-11*	-30	164*	0.054*
CCN1CCN(CCCNC(=O)c2cc3c(s2)-c2ccccc2OC3)CC1	i	i	i	-1.5	i	-11	x	x
N=c1c(C(=O)NC2CCCCC2)cc2c(=O)n3ccccc3nc2n1CCc1ccccc1	i	i	i	1.1	i	-16	x	x
Cc1ccc(S(=O)(=O)N(C)c2ccc(OCc3cccc(C)c3)cc2)cc1	i	i	i	0.2	-9.3*	-14	108*	0.15*
CCOC(=O)CCNC(=O)N1CCCC(C(=O)c2cc(C)c(OC)c(C)c2)C1 (stereo not given)	i	i	i	1.8	i	-9	x	x
Cc1cc(C)c2c(CN3CCC(C)CC3)cc(=O)oc2c1C	i	i	i	0.96	-12*	-4	103*	i
COc1ccccc1/C=N/NC(=O)c1cccc(NC(=O)c2ccccc2Cl)c1	-7.1*	i	i	-2.3	-9.5*	-17	100*	i
COc1ccccc1CC(=O)N1CCC(CCC(=O)NC2CC2)CC1	i	i	i	0.77	i	-2	x	x
O=S(=O)(c1cccc(COc2c(Cl)cccc2Cl)c1)N1CCOCC1	i	i	i	0.1	-9.5*	-6	120*	i
CCOc1cc(/C=C2\C(=O)N(Cc3ccco3)C(C)=C2C(=O)OC)ccc1O	i	i	i	-0.16	-9.5*	-27	71*	i
SMILES	KCNK9 inh	KCNQ1 inh	KCNQ1 act	Kir21 block	KCNK3 block	hERG protect	KCNK3 confirm	KCNK3 uninduced
O=S(=O)(NCC(c1ccco1)N1CCc2ccccc2C1)c1ccc(Br)cc1 (stereo not given)	i	i	i	0.02	-8.7*	-8	114*	i
CCOC(=O)c1c(CSC(=N)N)n(-c2ccccc2)c2cc(Br)c(OC(C)=O)cc12	i	i	i	-4.5*	-10*	-32	129*	0.14*
COc1ccc(S(=O)(=O)Nc2cc3c4c(c2)C(C)C(=O)N4CCC3)cc1OC (stereo not given)	i	i	i	-1.2	i	-7	x	x
CC(C)Cn1c(SCc2nc3ccccc3c(=O)[nH]2)nc2ccccc2c1=O	-6.7*	i	i	-0.22	-10*	-11	102*	i
CCOC(=O)c1ccc(NC(=O)CSc2nnc(CCc3ccc(C)o3)n2-c2ccccc2)cc1	i	i	i	-1.6	-17*	-10	90*	i
O=C(Nc1ccc(Br)c(C(F)(F)F)c1)c1ccc(C(F)(F)F)cc1	i	12*	i	0.81	-10*	-23	119*	0.1*
C[C@H]1CN=C(Nc2ccccc2)N1CCC1CCCC1	i	i	i	1	i	-8	x	x
O=C(CCSc1ccccc1)Nc1nc2c(s1)COc1ccccc1-2	i	i	i	2.4	-9.4*	-21	105*	i
COc1cc2c(cc1OC)C(c1cccs1)N(C(=S)NC(C)C)CC2 (stereo not given)	i	i	i	-1.4	-11*	-16	94*	i
O=C(NCCc1cn2ccccc2n1)c1cc(COc2ccc3ncccc3c2)on1	i	i	i	-0.86	-14*	-27	130*	i
O=C(O)CCC(=O)Nc1cccc(-c2nnc(-c3ccccc3)o2)c1	i	i	i	1.9	i	-1	x	x
O=S(=O)(CCN1CCCCC1)CCS(=O)(=O)CCN1CCCCC1	x	x	x	x	i	x	x	x
COC(=O)c1c(O)cc(C(C)(C)C)n(-c2ccc(F)cc2)c1=O	i	i	i	0.12	i	-3	x	x
